ChEMBL document CHEMBL4351031, “The development of 2-acetylphenol-donepezil hybrids as multifunctional agents for the treatment of Alzheimer's disease” (Bioorg Med Chem Lett, 2019)
pIC50: −log10 of the molar value. Activity calls are given as the source filed them. No cut-off for these calls is given here.

Legend:
[1] = Selectivity index, ratio of IC50 for equine serum BuChE using S-butyrylthiocholine chloride as substrate to IC50 for electric eel AChE using acetylthiocholine iodide as substrate by Ellman's method
Summary of the method: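 Selectivity index is IC50(eqBuChE)/IC50(EeAChE). Both IC50s come from the modified Ellman method, using Electrophorus electricus AChE and equine serum BuChE. Each IC50 is the mean of three independent experiments, each run in triplicate.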

MAO-A = biological target: T1, MAO-A (Homo sapiens, UniProt P21397); test: Inhibition of human recombinant MAO-A using kynuramine as substrate at 10 uM measured after 30 mins by fluorimetric assay relative to control; settings: probe kynuramine
T1 sequence (P21397 whole entry): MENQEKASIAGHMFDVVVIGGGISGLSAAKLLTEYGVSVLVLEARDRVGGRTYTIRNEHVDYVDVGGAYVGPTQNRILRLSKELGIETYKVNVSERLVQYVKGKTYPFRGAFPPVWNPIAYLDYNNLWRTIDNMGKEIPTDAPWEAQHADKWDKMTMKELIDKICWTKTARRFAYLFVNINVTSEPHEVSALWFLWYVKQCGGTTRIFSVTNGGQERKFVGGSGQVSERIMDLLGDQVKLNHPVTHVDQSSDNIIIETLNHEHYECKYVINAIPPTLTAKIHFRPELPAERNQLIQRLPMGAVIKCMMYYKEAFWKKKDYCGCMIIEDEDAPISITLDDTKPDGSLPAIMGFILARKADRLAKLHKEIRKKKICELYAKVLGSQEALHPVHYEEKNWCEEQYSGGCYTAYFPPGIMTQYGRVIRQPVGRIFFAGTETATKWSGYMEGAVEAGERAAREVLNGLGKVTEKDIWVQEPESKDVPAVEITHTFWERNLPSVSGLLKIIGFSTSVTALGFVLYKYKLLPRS

[2] = biological target: T2, Amine oxidase [flavin-containing] B (Homo sapiens, UniProt P27338); test: Inhibition of human recombinant MAO-B using kynuramine as substrate measured after 30 mins by fluorimetric assay
T2 sequence (P27338 whole entry): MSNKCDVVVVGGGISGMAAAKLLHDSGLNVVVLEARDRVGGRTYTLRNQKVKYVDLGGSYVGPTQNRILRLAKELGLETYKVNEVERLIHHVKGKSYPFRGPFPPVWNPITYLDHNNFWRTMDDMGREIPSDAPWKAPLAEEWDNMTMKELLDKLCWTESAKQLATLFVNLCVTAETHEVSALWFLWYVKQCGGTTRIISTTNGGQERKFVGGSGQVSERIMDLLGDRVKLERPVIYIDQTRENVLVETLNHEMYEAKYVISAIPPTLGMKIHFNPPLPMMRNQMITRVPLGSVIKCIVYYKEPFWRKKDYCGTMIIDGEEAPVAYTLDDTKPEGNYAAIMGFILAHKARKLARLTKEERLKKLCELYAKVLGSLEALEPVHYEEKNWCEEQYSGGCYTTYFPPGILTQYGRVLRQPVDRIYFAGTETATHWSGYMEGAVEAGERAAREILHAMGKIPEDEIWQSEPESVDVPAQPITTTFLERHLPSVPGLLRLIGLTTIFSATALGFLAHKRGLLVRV

Acetylcholinesterase = Acetylcholinesterase (Electrophorus electricus, UniProt O42275); test: Inhibition of electric eel AChE using acetylthiocholine iodide incubated for 15 mins as substrate by Ellman's method
Acetylcholinesterase, sequence (O42275 whole entry): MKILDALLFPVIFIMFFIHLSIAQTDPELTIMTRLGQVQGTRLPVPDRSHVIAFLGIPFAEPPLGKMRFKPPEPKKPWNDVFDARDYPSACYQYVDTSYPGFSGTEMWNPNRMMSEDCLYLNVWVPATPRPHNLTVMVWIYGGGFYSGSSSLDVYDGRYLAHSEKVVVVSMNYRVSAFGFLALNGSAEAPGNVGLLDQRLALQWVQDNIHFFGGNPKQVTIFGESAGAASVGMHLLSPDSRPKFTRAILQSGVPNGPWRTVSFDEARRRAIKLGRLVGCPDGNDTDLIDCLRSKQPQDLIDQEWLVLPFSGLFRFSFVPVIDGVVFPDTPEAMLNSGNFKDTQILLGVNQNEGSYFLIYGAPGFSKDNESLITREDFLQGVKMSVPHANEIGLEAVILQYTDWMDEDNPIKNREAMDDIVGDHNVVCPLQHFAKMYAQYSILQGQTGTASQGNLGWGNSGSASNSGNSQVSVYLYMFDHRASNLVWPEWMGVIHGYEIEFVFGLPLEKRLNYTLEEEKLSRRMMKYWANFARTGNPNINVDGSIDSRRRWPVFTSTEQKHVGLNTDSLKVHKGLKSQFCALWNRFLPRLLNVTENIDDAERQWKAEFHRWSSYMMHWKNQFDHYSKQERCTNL

Cholinesterase = Cholinesterase (Equus caballus, UniProt P81908); test: Inhibition of equine serum BuChE using S-butyrylthiocholine chloride as substrate incubated for 15 mins by Ellman's method
Cholinesterase, sequence (P81908 whole entry): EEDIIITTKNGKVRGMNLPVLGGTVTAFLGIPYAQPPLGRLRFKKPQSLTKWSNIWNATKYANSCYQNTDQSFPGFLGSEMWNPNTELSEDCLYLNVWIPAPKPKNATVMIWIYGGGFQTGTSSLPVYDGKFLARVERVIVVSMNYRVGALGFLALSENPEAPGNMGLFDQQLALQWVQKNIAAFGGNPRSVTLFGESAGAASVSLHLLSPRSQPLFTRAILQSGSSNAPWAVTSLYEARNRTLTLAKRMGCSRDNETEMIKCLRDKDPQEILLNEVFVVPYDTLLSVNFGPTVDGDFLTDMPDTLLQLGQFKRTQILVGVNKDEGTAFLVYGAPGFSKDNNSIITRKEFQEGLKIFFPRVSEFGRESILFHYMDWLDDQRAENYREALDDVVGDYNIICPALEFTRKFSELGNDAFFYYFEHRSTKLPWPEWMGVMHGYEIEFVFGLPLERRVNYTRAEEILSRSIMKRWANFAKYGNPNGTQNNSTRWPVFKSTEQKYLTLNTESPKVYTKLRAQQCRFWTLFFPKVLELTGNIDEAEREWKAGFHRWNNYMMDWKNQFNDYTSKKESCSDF
Summary of the method: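 Modified Ellman method using equine serum BuChE. […] Values are the mean of three independent experiments, each run in triplicate, with SD.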

[3] = biological target: T3, Amine oxidase [flavin-containing] A (Homo sapiens, UniProt P21397); test: Inhibition of human recombinant MAO-A using kynuramine as substrate measured after 30 mins by fluorimetric assay
T3 sequence (P21397 whole entry): T1 sequence (P21397 whole entry)
Summary of the method: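 Recombinant human MAO-A inhibition measured by a fluorimetric assay. Each value is the mean of three independent experiments, each run in triplicate, with SD reported.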

[4] = biological target: Cholinesterase (Equus caballus) (UniProt P81908); test: Inhibition of equine serum BuChE using S-butyrylthiocholine chloride as substrate at 50 uM incubated for 15 mins by Ellman's method relative to control
Cholinesterase (Equus caballus), sequence (P81908 whole entry): as above

[5] = Permeability of the compound at 100 ug/ml measured after compound dilution in PBS/EtOH buffer (70:30) by PAMPA-BBB assay
[6] = Metal chelating activity assessed as Cu2+-compound complex formation measured as red shift in absorption spectra at 37.5 uM measured after 30 mins in presence of 37.5 uM CuCl2 by UV-vis spectrophotometric analysis
[7] = biological target: Acetylcholinesterase (Electrophorus electricus) (UniProt O42275); test: Mixed inhibition of electric eel AChE at 1.5 to 6 uM preincubated with enzyme for 15 mins followed by substrate addition using acetylthiocholine iodide as substrate by double reciprocal Lineweaver-Burk plot analysis
Acetylcholinesterase (Electrophorus electricus), sequence (O42275 24-633 limits assumed): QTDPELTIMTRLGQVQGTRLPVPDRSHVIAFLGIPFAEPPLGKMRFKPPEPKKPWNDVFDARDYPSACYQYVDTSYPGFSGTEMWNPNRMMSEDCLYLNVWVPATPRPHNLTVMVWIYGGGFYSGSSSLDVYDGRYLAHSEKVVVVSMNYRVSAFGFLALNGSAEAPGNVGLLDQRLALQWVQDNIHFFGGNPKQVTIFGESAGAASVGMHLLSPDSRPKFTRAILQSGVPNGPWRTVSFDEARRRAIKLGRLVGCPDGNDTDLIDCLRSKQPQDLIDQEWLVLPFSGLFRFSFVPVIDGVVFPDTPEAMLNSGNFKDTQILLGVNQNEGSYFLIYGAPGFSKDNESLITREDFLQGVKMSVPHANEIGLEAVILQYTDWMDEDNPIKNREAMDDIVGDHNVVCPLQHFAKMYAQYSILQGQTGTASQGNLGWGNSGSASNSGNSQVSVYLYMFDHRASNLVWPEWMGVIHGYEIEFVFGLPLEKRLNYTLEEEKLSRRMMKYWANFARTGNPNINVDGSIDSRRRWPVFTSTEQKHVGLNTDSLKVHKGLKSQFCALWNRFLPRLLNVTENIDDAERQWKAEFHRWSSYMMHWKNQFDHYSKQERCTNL

[8] = Metal chelating activity assessed as Zn2+-compound complex formation at 37.5 uM measured after 30 mins in presence of 37.5 uM ZnCl2 by UV-vis spectrophotometric analysis
[9] = Metal chelating activity assessed as mole fraction of the compound required for Cu2+ -compound complex formation at stoichiometry ratio of 1:1 at 37.5 uM measured after 30 mins in presence of 3.75 to 93.75 uM CuCl2 by UV-vis spectrophotometric analysis
Summary of the method: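 Cu2+ complex stoichiometry determined by the molar ratio method. Ascending amounts of CuCl2 were added to the test compound, at a final concentration of 37.5 μM. Absorbance was plotted against mole fraction, and the stoichiometry was taken from the intersection of two fitted straight lines. The final Cu2+ concentration started at 3.75 μM.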

[10] = Metal chelating activity assessed as Fe2+-compound complex formation at 37.5 uM measured after 30 mins in presence of 37.5 uM FeSO4 by UV-vis spectrophotometric analysis
[11] = Metal chelating activity assessed as Al3+-compound complex formation at 37.5 uM measured after 30 mins in presence of 37.5 uM AlCl3 by UV-vis spectrophotometric analysis

## CCN(CCCCCOc1ccc(C(C)=O)c(O)c1)Cc1ccccc1
[1]
  Ratio IC50: 7.1
MAO-A
  inhibition at 0.5 h, 10 µM: < 10%
[2]
  pIC50: 4.53
Acetylcholinesterase
  pIC50: 5.28
Cholinesterase
  pIC50: 4.43

## CC(=O)c1ccc(OCCCCCCN2CCc3ccccc3C2)cc1O
[1]
  Ratio IC50: 3.5
[3]
  pIC50: 4.67
[2]
  pIC50: 4.57
Acetylcholinesterase
  pIC50: 5.04
Cholinesterase
  pIC50: 4.49

## CC(=O)c1ccc(OCCN2CCC(Cc3ccccc3)CC2)cc1O
MAO-A
  inhibition at 0.5 h, 10 µM: < 10%
[2]
  pIC50: 4.64
Acetylcholinesterase
  pIC50: 4.78
[4]
  inhibition: < 5%

## CC(=O)c1ccc(OCCCCCCCCCN2CCc3ccccc3C2)cc1O
MAO-A
  inhibition at 0.5 h, 10 µM: < 10%
[2]
  pIC50: 4.71
Acetylcholinesterase
  pIC50: 4.94
[4]
  inhibition: < 5%

## CCN(CCCCCCCCCCOc1ccc(C(C)=O)c(O)c1)Cc1ccccc1
[1]
  Ratio IC50: 7.8
MAO-A
  inhibition at 0.5 h, 10 µM: < 10%
[2]
  pIC50: 4.63
Acetylcholinesterase
  pIC50: 5.19
Cholinesterase
  pIC50: 4.29

## CC(=O)c1ccc(OCCCCCN2CCc3ccccc3C2)cc1O
MAO-A
  inhibition at 0.5 h, 10 µM: < 10%
[2]
  pIC50: 4.82
Acetylcholinesterase
  pIC50: 5.12
[4]
  inhibition: < 5%

## CC(=O)c1ccc(OCCCCCCCCCCN2CCC(Cc3ccccc3)CC2)cc1O
MAO-A
  inhibition at 0.5 h, 10 µM: < 10%
[2]
  pIC50: 4.67
Acetylcholinesterase
  pIC50: 5.04
[4]
  inhibition: 13.8%

## CC(=O)c1ccc(OCCCCN2CCc3ccccc3C2)cc1O
[1]
  Ratio IC50: 8.1
MAO-A
  inhibition at 0.5 h, 10 µM: 6.3%
[2]
  pIC50: 4.89
Acetylcholinesterase
  pIC50: 5.23
Cholinesterase
  pIC50: 4.32

## CC(=O)c1ccc(OCCCCCCCCCCN2CCC(c3ccccc3)CC2)cc1O
MAO-A
  inhibition at 0.5 h, 10 µM: < 10%
[2]
  pIC50: 4.85
Acetylcholinesterase
  pIC50: 4.74
[4]
  inhibition: 0.8%

## CC(=O)c1ccc(OCCCCCCN2CCC(Cc3ccccc3)CC2)cc1O
[1]
  Ratio IC50: 9.4
[3]
  pIC50: 4.66
[2]
  pIC50: 4.80
Acetylcholinesterase
  pIC50: 5.15
Cholinesterase
  pIC50: 4.17

## CCN(CCOc1ccc(C(C)=O)c(O)c1)Cc1ccccc1
MAO-A
  inhibition at 0.5 h, 10 µM: < 10%
[2]
  pIC50: 4.86
Acetylcholinesterase
  pIC50: 4.72
[4]
  inhibition: < 5%

## CCN(CCCCOc1ccc(C(C)=O)c(O)c1)Cc1ccccc1
[5]
  Papp at 100 ug/ml: 15.1 ×10⁻⁶ cm/s
[1]
  Ratio IC50: 11.9
[6]
  Activity: Active
[7]
  inhibition: Active
MAO-A
  inhibition at 0.5 h, 10 µM: < 10%
[8]
  Activity: inactive
[2]
  pIC50: 4.78
[9]
  Ratio (mole fraction): 0.97
Acetylcholinesterase
  pIC50: 5.54
[10]
  Activity: inactive
Cholinesterase
  pIC50: 4.46
[11]
  Activity: inactive

## CC(=O)c1ccc(OCCCCCCCCCCN2CCN(Cc3ccccc3)CC2)cc1O
[3]
  pIC50: 4.70
[2]
  pIC50: 4.76
Acetylcholinesterase
  pIC50: 5.16
[4]
  inhibition: 15.1%

## COc1cc2c(cc1OC)CN(CCCCOc1ccc(C(C)=O)c(O)c1)CC2
[1]
  Ratio IC50: 3.5
MAO-A
  inhibition at 0.5 h, 10 µM: < 10%
[2]
  pIC50: 4.80
Acetylcholinesterase
  pIC50: 4.80
Cholinesterase
  pIC50: 4.25

## CC(=O)c1ccc(OCCCCCCCCCN2CCN(Cc3ccccc3)CC2)cc1O
[1]
  Ratio IC50: 2.9
[3]
  pIC50: 4.71
[2]
  pIC50: 4.67
Acetylcholinesterase
  pIC50: 5.17
Cholinesterase
  pIC50: 4.70

## CCN(CC)CCCCOc1ccc(C(C)=O)c(O)c1
MAO-A
  inhibition at 0.5 h, 10 µM: < 10%
[2]
  pIC50: 4.65
Acetylcholinesterase
  pIC50: 4.68
[4]
  inhibition: < 5%

## CC(=O)c1ccc(OCCCCCN2CCC(Cc3ccccc3)CC2)cc1O
MAO-A
  inhibition at 0.5 h, 10 µM: < 10%
[2]
  pIC50: 4.68
Acetylcholinesterase
  pIC50: 5.09
[4]
  inhibition: < 5%

## CC(=O)c1ccc(OCCCN2CCC(c3ccccc3)CC2)cc1O
[1]
  Ratio IC50: 2.2
[3]
  pIC50: 4.61
[2]
  pIC50: 4.70
Acetylcholinesterase
  pIC50: 4.87
Cholinesterase
  pIC50: 4.53

## CCN(CC)CCCOc1ccc(C(C)=O)c(O)c1
MAO-A
  inhibition at 0.5 h, 10 µM: < 10%
[2]
  pIC50: 4.79
Acetylcholinesterase
  pIC50: 4.57
[4]
  inhibition: < 5%

## CC(=O)c1ccc(OCCCN2CCc3ccccc3C2)cc1O
MAO-A
  inhibition at 0.5 h, 10 µM: < 10%
[2]
  pIC50: 4.78
Acetylcholinesterase
  pIC50: 5.05
[4]
  inhibition: < 5%

## CC(=O)c1ccc(OCCCCCCCCCN2CCC(Cc3ccccc3)CC2)cc1O
MAO-A
  inhibition at 0.5 h, 10 µM: < 10%
[2]
  pIC50: 4.55
Acetylcholinesterase
  pIC50: 5.07
[4]
  inhibition: < 5%

## CC(=O)c1ccc(OCCN2CCN(Cc3ccccc3)CC2)cc1O
[5]
  Papp at 100 ug/ml: 17.4 ×10⁻⁶ cm/s
[3]
  pIC50: 4.58
[2]
  pIC50: 4.99
Acetylcholinesterase
  pIC50: 5.18
[4]
  inhibition: 11.2%

## CC(=O)c1ccc(OCCCCCCCCCCCCN2CCC(Cc3ccccc3)CC2)cc1O
MAO-A
  inhibition at 0.5 h, 10 µM: < 10%
[2]
  pIC50: 4.59
Acetylcholinesterase
  pIC50: 5.02
[4]
  inhibition: < 5%

## CCN(CC)CCOc1ccc(C(C)=O)c(O)c1
MAO-A
  inhibition at 0.5 h, 10 µM: < 10%
[2]
  pIC50: 4.93
Acetylcholinesterase
  pIC50: 4.45
[4]
  inhibition: < 5%

## CCN(CC)CCCCCCOc1ccc(C(C)=O)c(O)c1
MAO-A
  inhibition at 0.5 h, 10 µM: < 10%
[2]
  pIC50: 4.66
Acetylcholinesterase
  pIC50: 4.79
[4]
  inhibition: < 5%

## CC(=O)c1ccc(OCCCN2CCC(Cc3ccccc3)CC2)cc1O
[1]
  Ratio IC50: 5.4
MAO-A
  inhibition at 0.5 h, 10 µM: < 10%
[2]
  pIC50: 4.73
Acetylcholinesterase
  pIC50: 4.93
Cholinesterase
  pIC50: 4.20

## CC(=O)c1ccc(OCCCCN2CCC(Cc3ccccc3)CC2)cc1O
MAO-A
  inhibition at 0.5 h, 10 µM: < 10%
[2]
  pIC50: 4.87
Acetylcholinesterase
  pIC50: 5.05
[4]
  inhibition: < 5%

## CCN(CCCOc1ccc(C(C)=O)c(O)c1)Cc1ccccc1
[1]
  Ratio IC50: 2.6
MAO-A
  inhibition at 0.5 h, 10 µM: < 10%
[2]
  pIC50: 4.83
Acetylcholinesterase
  pIC50: 5.14
Cholinesterase
  pIC50: 4.73

## CCN(CCCCCCCCCCCCOc1ccc(C(C)=O)c(O)c1)Cc1ccccc1
[1]
  Ratio IC50: 5
MAO-A
  inhibition at 0.5 h, 10 µM: < 10%
[2]
  pIC50: 4.48
Acetylcholinesterase
  pIC50: 5.11
Cholinesterase
  pIC50: 4.41

## COc1cc2c(cc1OC)CN(CCCOc1ccc(C(C)=O)c(O)c1)CC2
[1]
  Ratio IC50: 5.7
MAO-A
  inhibition at 0.5 h, 10 µM: 8.1%
[2]
  pIC50: 4.86
Acetylcholinesterase
  pIC50: 5.00
Cholinesterase
  pIC50: 4.24
